The text below walks through data of ChEMBL document CHEMBL2346548, “Design, synthesis, and structure-activity relationship studies of tryptanthrins as antitubercular agents” (J Nat Prod, 2013).

The test system of data set [1] is Mycobacterium tuberculosis. In words: Antitubercular activity against Mycobacterium tuberculosis H37Rv incubated at 37 degC for 7 days by microplate alamar blue assay. The format is functional. Particulars: for MIC: Mycobacterium tuberculosis, H37Rv, 168 h. The method, boiled down: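 Mtb H37Rv was grown in 7H9 broth with glycerol, Casitone, 10% OADC and 0.05% Tween 80 to OD600 0.4. Compounds were 2-fold serially diluted from DMSO stocks in 7H9, and wells were inoculated at 2 × 10⁵ CFU/mL. After 7 days at 37 °C, Alamar Blue was added and read after a further 24 h. MIC was the lowest concentration preventing the blue-to-pink change.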
(The colour change of resazurin is a common sign of viable cells or microbes.)

The next data set deals with Vero. Description: Cytotoxicity against african green monkey Vero cells. The format is cell-based, Chlorocebus sabaeus.
Data set [2] concerns Mycobacterium tuberculosis. In words: Antitubercular activity against non-replicating Mycobacterium tuberculosis H37Rv incubated for 10 days by LORA method. Type of data set: functional. Particulars: 240 h. The procedure, abridged: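 H37Rv carrying pFCA-luxAB was adapted to low oxygen by gradual self-depletion in a sealed, slowly stirred flask. It was then exposed to compounds for 10 days under anaerobic conditions. Cultures recovered for 28 h in ambient oxygen before n-decanal substrate was added and luminescence read. MIC was the lowest concentration giving a 90% reduction in luminescence versus untreated controls.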

For data set [3], the system named is Mycobacterium tuberculosis. In words: Antitubercular activity against Mycobacterium tuberculosis H37Rv incubated at 37 degC for 14 days in presence of 40% human serum by microplate alamar blue assay. Type of data set: functional. Particulars: 336 h. The procedure, abridged: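 This is the MABA run in 7H9 broth containing 40% human serum. Compounds were 2-fold serially diluted, and wells were inoculated with H37Rv at 2 × 10⁵ CFU/mL. Incubation was at 37 °C for 14 days, then Alamar Blue was added. MIC was the lowest concentration preventing the blue-to-pink colour change.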

A short description of data set [4]: Permeability across apical to basolateral side in human Caco2 cells incubated for 1 hr at 37 degC by HPLC-MS/MS method. Particulars: Caco-2. Type of data set: ADME, cell-based. The method, boiled down: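 TC7 (Caco-2 subclone) monolayer; 10 μM compound in 1% DMSO in HBSS-MES pH 6.5 on apical donor side, basolateral receiver pH 7.4; shaken 1 h at 37 °C; receiver sampled, HPLC-MS/MS; duplicate means.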
(Passage across Caco-2 layers is used to estimate intestinal permeability.)

A short description of data set [5]: Solubility in simulated intestinal fluid at pH 7.6 by HPLC method. Type of data set: physicochemical. The method, boiled down: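 Simulated intestinal fluid medium; each analogue 200 μM final in 2% DMSO, shaken 24 h at room temperature, then HPLC with photodiode array read at 230 nm; duplicate, means given.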
The nature of data set [6]: Metabolic stability in human liver microsomes assessed as parent compound remaining at 1 uM incubated for 1 hr by HPLC-MS/MS method. Type of data set: ADME, Microsome. Conditions: read-out: Stability. The method, boiled down: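 Pooled mixed-gender human liver microsomes (0.3 mg/mL protein), 1 μM compound with NADP-regenerating system in phosphate buffer pH 7.4, 1 h at 37 °C; parent measured at start and end by HPLC-MS/MS; duplicate means.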
For orientation: Microsomes from liver hold many membrane-bound enzymes, among them those of drug oxidation.

The nature of data set [7]: Permeability across basolateral to apical side in human Caco2 cells incubated for 1 hr at 37 degC by HPLC-MS/MS method. The format is ADME, cell-based. Conditions: Caco-2.
Setting [8] is: Chlorocebus sabaeus, Vero, read-out: IC50.

Values after ≈ are worked out from the molar mass of the structure shown.

In data set [1], `O=C1C2=Nc3ccncc3CN2c2ccccc21` displayed an MIC of 16 µg/mL (≈ 68 µM). Further, the IC50 with Vero (setting [8]) was above 20 µg/mL. For the same compound, the MIC90 in data set [2] is above 20 µg/mL.

As to `O=C1c2ccc(N3CCCCC3)cc2-n2c1nc1ncccc1c2=O`, the MIC was determined as 4 µg/mL (≈ 12 µM) in data set [1] and 16 µg/mL in data set [3]. For the same compound, the IC50 with Vero (setting [8]) was found to be 81 µg/mL (≈ 244 µM).

For the compound `O=C1C2=Nc3ccncc3CN2c2ccc(OC(F)(F)F)cc21`, the lowest concentration to inhibit growth in data set [1] (MIC) was 2 µg/mL (≈ 6.26 µM). Further, in the data set on Vero (setting [8]), the IC50 is 5.2 µg/mL (≈ 16.3 µM). In data set [2], this compound displayed an MIC90 of 9 µg/mL (≈ 28.2 µM).

In data set [1], `CS(=O)(=O)Nc1ccc2c(c1)C(=O)c1nc3ccccc3c(=O)n1-2` returned an MBC90 of 2 µg/mL (≈ 5.86 µM). The values for the minimum inhibitory concentration (MIC) in data set [1] and in data set [3] were 4 µg/mL (≈ 11.7 µM) and above 8 µg/mL, respectively. The IC50 in the data set on Vero (setting [8]) was above 8 µg/mL.

Take `O=C1c2ccc(N3CCCCC3)cc2-n2c1nc1ccccc1c2=O`: the MIC in data set [1] and in data set [3] was above 128 µg/mL each time. The IC50 in the data set with Vero (setting [8]) turned out to be 18 µg/mL (≈ 54.3 µM).

In data set [1], `Cl.O=C1c2ccc(N3CCNCC3)cc2-n2c1nc1ccccc1c2=O` came in with an MBC90 above 16 µg/mL and an MIC of 8 µg/mL. Also, in data set [3], the MIC amounted to 8 µg/mL. Also, the IC50 in the data set with Vero (setting [8]) was 16 µg/mL.

In data set [1], `CCN(CCN(C)C)c1ccc2nc3n(c(=O)c2c1)-c1ccc(Cl)cc1C3=O` showed an MBC90 of 4 µg/mL (≈ 10.1 µM) and an MIC of 16 µg/mL (≈ 40.3 µM). Moreover, in data set [3], the MIC was 16 µg/mL. In addition, the IC50 in the data set on Vero (setting [8]) stood at 32 µg/mL (≈ 80.6 µM).

As for `O=C1c2ccc(Cl)cc2-n2c1nc1ncccc1c2=O`, the MIC in data set [1] was determined as 1 µg/mL (≈ 3.53 µM); in data set [3], 2 µg/mL. Further, the IC50 in the data set on Vero (setting [8]) was found to be 7 µg/mL (≈ 24.7 µM).

`O=C1c2cc(Cl)ccc2-n2c1nc1ccc(F)cc1c2=O`: the results for the MIC in data set [1] and in data set [3] were 0.156 µg/mL (≈ 0.519 µM) and 0.312 µg/mL, respectively. Moreover, the Papp A→B at 1 h in data set [4] was determined as 2.2 ×10⁻⁶ cm/s. The compound also gave a solubility in data set [5] of 29.8 µM (≈ 8.96 µg/mL). The 50% inhibitory concentration (IC50) in the data set on Vero (setting [8]) came to 23.5 µg/mL (≈ 78.2 µM). Also, the remaining at 1 h, 1 µM in data set [6] was found to be 63%. The compound also gave an MIC90 in data set [2] above 50 µg/mL. This compound also displayed a Papp B→A at 1 h in data set [7] of 2.1 ×10⁻⁶ cm/s.

For the compound `O=C1c2ccccc2-n2c1nc1ncccc1c2=O`, the MIC in data set [1] is 4 µg/mL (≈ 16 µM); in data set [3], 8 µg/mL. In addition, the IC50 with Vero (setting [8]) came out at 24 µg/mL (≈ 96.3 µM). This compound showed an MIC90 in data set [2] of 23 µg/mL (≈ 92.3 µM).

With `O=C1c2ccc(N3CCC(O)CC3)cc2-n2c1nc1ccccc1c2=O`, the MIC in data set [1] turned out to be 16 µg/mL (≈ 46.1 µM); in data set [3] it was 16 µg/mL. For the same compound, the IC50 with Vero (setting [8]) is 31 µg/mL (≈ 89.2 µM).

For the compound `O=C1c2ccc(N3CCOCC3)cc2-n2c1nc1ncccc1c2=O`, the IC50 result in the data set with Vero (vero) is recorded as “ND(Insoluble)”.

For the compound `O=C1C2=Nc3ccncc3CN2c2ccc(Cl)cc21`, inhibition of growth in data set [1] (MIC) required 2 µg/mL (≈ 7.42 µM). Moreover, the IC50 in the data set with Vero (setting [8]) amounted to 3.7 µg/mL (≈ 13.7 µM). Also, the MIC90 in data set [2] was determined as 8.3 µg/mL (≈ 30.8 µM).

`O=C1C2=Nc3ncccc3CN2c2ccc(Cl)cc21`: the MIC in data set [1] was determined as 16 µg/mL (≈ 59.3 µM). In addition, the IC50 with Vero (setting [8]) was above 10 µg/mL.

For the compound `O=C1c2cc(Br)ccc2-n2c1nc1ncccc1c2=O`, the MIC worked out at 16 µg/mL (≈ 48.8 µM) in data set [1] and 32 µg/mL in data set [3]. Also, in the data set with Vero (setting [8]), the IC50 is above 20 µg/mL.

In data set [1], `O=C1c2cc(F)ccc2-n2c1nc1ncccc1c2=O` had an MBC90 of 1 µg/mL (≈ 3.74 µM) and an MIC of 1 µg/mL (≈ 3.74 µM). For the same compound, the MIC in data set [3] worked out at 2 µg/mL. For the same compound, the IC50 in the data set with Vero (setting [8]) was determined as 0.3 µg/mL (≈ 1.12 µM).

Turning to `O=C1c2ccc(N3CCNCC3)cc2-n2c1nc1ccccc1c2=O`, in data set [1], the MBC90 was above 2 µg/mL. The MIC was 0.5 µg/mL (≈ 1.5 µM) in data set [1] and above 2 µg/mL in data set [3]. Besides, in the data set with Vero (setting [8]), the IC50 was above 2 µg/mL.

As to `O=C1c2cc(OC(F)(F)F)ccc2-n2c1nc1cnccc1c2=O`, the MIC was determined as 0.125 µg/mL (≈ 0.375 µM) in data set [1] and 0.25 µg/mL in data set [3]. Also, in the data set with Vero (setting [8]), the IC50 is 5.4 µg/mL (≈ 16.2 µM). Further, in data set [2], the MIC90 was found to be 1.5 µg/mL (≈ 4.5 µM).

Take `O=C1C2=Nc3ncccc3CN2c2ccccc21`: in data set [1], it took 32 µg/mL (≈ 136 µM) to inhibit growth (MIC). For the same compound, in the data set on Vero (setting [8]), the IC50 came out at 4.8 µg/mL (≈ 20.4 µM).

Turning to `O=C1c2cc(C(=O)N3CCOCC3)ccc2-n2c1nc1ccccc1c2=O`, the MIC in data set [1] came out at 8 µg/mL (≈ 22.1 µM); in data set [3], 32 µg/mL. The IC50 in the data set on Vero (setting [8]) is above 10 µg/mL. The same compound displayed an MIC90 in data set [2] above 10 µg/mL.

In turn, `O=C1C2=Nc3ncccc3CN2c2ccc(OC(F)(F)F)cc21` displayed an MIC in data set [1] of 16 µg/mL (≈ 50.1 µM). Also, the IC50 in the data set with Vero (setting [8]) turned out to be 4.4 µg/mL (≈ 13.8 µM).

A word on the MIC: it is the lowest concentration found to suppress growth. For orientation: IC50 means the concentration that gives 50% inhibition. The term MIC90 denotes the lowest concentration that inhibits either 90% of growth or 90% of the strains tested, depending on the study. For orientation: Papp A→B means the apparent permeability from the apical to the basolateral side of a cell layer. In general, solubility refers to the dissolved amount per volume that the medium holds. The term Papp B→A denotes the apparent permeability from the basolateral to the apical side of a cell layer.
